ChEMBL document CHEMBL1127444, “Aza-tricyclic substance P antagonists” (J Med Chem, 1994)

species: Cavia porcellus; assay: Inhibition of capsaicin-induced plasma extravasation in guinea pig ureter; format: functional
Outline: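 Male Hartley guinea pigs (300–400 g), fasted overnight, anaesthetised with pentobarbital 25 mg/kg. Compound given po 1 h before capsaicin, at four doses. Evans Blue 30 mg/kg iv, then 5 min later 30 μM capsaicin in 0.1% BSA Krebs bicarbonate, 10 mL per animal. Killed 10 min later. Ureter extracted in formamide at 60 °C for 24 h and OD read at 600 nm. ED50 with 95% confidence limits.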

Row | SMILES | ED50 [mg/kg]
1 | COc1ccccc1CN[C@H]1C2C3CCCC2CN(C3)[C@H]1C(c1ccccc1)c1ccccc1 | 4.43
2 | COc1ccccc1CNC1C2CC3CCC(C2)N3[C@H]1C(c1ccccc1)c1ccccc1 (stereo not given in full) | 4.13
3 | COc1ccccc1CNC1C2C3CCC2CN(C3)[C@H]1C(c1ccccc1)c1ccccc1 (stereo not given in full) | 2.61
4 | COc1ccccc1CN[C@H]1C2CCN(CC2)[C@H]1C(c1ccccc1)c1ccccc1 [CP-96345] | 2.83

molecular target: Substance-P receptor (Homo sapiens, UniProt P25103); assay: Tested in vitro for the binding affinity towards NK1 receptor in human IM-9 cells using [125I]-labeled bolton-hunter substance P as ligand; format: cell-based
Sequence (P25103 whole entry): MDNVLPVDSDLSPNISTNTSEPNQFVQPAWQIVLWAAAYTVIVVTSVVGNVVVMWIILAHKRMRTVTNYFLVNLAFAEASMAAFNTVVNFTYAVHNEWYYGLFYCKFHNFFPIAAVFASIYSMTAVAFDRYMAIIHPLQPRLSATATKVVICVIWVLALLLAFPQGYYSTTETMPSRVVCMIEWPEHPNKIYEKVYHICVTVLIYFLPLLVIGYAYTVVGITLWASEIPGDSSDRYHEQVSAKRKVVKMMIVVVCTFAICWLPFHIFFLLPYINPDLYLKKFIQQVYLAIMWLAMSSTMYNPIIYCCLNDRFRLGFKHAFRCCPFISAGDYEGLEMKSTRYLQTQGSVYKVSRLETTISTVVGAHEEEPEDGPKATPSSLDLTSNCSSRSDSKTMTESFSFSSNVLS
Outline: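 IC50 from six-point concentration–response curves, each concentration in duplicate. Mean ± SEM of three separate experiments.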

Row | SMILES | IC50 [nM]
5 | Clc1ccccc1CN[C@H]1C2C3CCCC2CN(C3)[C@H]1C(c1ccccc1)c1ccccc1 | 39
6 | c1ccc(CNC2C3CC4CCC(C3)N4[C@H]2C(c2ccccc2)c2ccccc2)cc1 (stereo not given in full) | 68
7 | c1ccc(CN[C@H]2C3C4CCCC3CN(C4)[C@H]2C(c2ccccc2)c2ccccc2)cc1 | 230
8 | COc1ccccc1CNC1C2CC3CCOC(C2)N3[C@H]1C(c1ccccc1)c1ccccc1 (stereo not given in full) | 7.2
9 | Clc1ccccc1CNC1C2CC3CCC(C2)N3[C@H]1C(c1ccccc1)c1ccccc1 (stereo not given in full) | 7.1
10 | FC(F)(F)c1ccccc1CNC1C2CC3CCCC(C2)N3[C@H]1C(c1ccccc1)c1ccccc1 (stereo not given in full) | 4400
11 | COc1ccccc1CNC1C2CC3CCC(C2)N3[C@H]1C(c1ccccc1)c1ccccc1 (stereo not given in full) | 0.92
12 | c1ccc(CNC2C3CC4CCCC(C3)N4[C@H]2C(c2ccccc2)c2ccccc2)cc1 (stereo not given in full) | 170
13 | Clc1ccccc1CNC1C2CC3CCCC(C2)N3[C@H]1C(c1ccccc1)c1ccccc1 (stereo not given in full) | 58
14 | COc1ccccc1CNC1C2C3CCC2CN(C3)[C@H]1C(c1ccccc1)c1ccccc1 (stereo not given in full) | 2.4
15 | COc1ccccc1CNC1C2CC3CCCC2CN3[C@H]1C(c1ccccc1)c1ccccc1 (stereo not given in full) | 1.9
